≈ marks a conversion by molar mass, not a printed value.
Key:
[1] = tested on: Staphylococcus aureus; experiment: Antibacterial activity against methicillin-resistant Staphylococcus aureus after 24 hrs by microdilution method; assay type: functional
[2] = tested on: Enterococcus faecium; experiment: Antibacterial activity against vancomycin-resistant Enterococcus faecium after 24 hrs by microdilution method; assay type: functional
[3] = tested on: Enterococcus faecalis; experiment: Antibacterial activity against vancomycin-resistant Enterococcus faecalis after 24 hrs by microdilution method; assay type: functional
[4] = tested on: Streptococcus pneumoniae; experiment: Antibacterial activity against Penicillin-resistant Streptococcus pneumoniae after 24 hrs by microdilution method; assay type: functional
[5] = target: T1, Peptide deformylase (Staphylococcus aureus, UniProt P68826); experiment: Inhibition of Staphylococcus aureus PDF using formyl-methionine-alanine-serine as substrate assessed as increase in NADH levels by microtiter ELISA
T1 sequence (P68826 whole entry): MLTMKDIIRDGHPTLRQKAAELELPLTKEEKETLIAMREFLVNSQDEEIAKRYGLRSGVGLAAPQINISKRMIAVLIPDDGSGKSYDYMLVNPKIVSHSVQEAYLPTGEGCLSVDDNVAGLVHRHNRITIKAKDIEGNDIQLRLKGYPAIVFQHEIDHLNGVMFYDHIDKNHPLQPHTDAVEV

[6] = target: T2, Peptide deformylase (Staphylococcus aureus) (UniProt P68826); experiment: Inhibition of Staphylococcus aureus PDF using formyl-methionine-alanine-serine as substrate assessed as increase in NADH levels at 100 nM by microtiter ELISA
T2 sequence (whole entry): T1 sequence (P68826 whole entry)

[7] = target: T2, Peptide deformylase (Staphylococcus aureus); experiment: Inhibition of Staphylococcus aureus PDF using formyl-methionine-alanine-serine as substrate assessed as increase in NADH levels at 30 nM by microtiter ELISA
[8] = target: T2, Peptide deformylase (Staphylococcus aureus); experiment: Inhibition of Staphylococcus aureus PDF using formyl-methionine-alanine-serine as substrate assessed as increase in NADH levels at 10 nM by microtiter ELISA
[9] = target: T2, Peptide deformylase (Staphylococcus aureus); experiment: Inhibition of Staphylococcus aureus PDF using formyl-methionine-alanine-serine as substrate assessed as increase in NADH levels at 3 nM by microtiter ELISA
[10] = Plasma clearance in iv/po dosed mouse by LC-MS/MS analysis; assay type: ADME, organism-based
How it was run: (§1)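 Mice, n = 3–5 per group, given the compound intravenously and orally. Plasma pharmacokinetic parameters were derived: total plasma clearance, steady-state volume of distribution, apparent terminal elimination half-life, Tmax after oral dosing, and absolute oral bioavailability (%F).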

[11] = Volume of distribution at steady state in iv/po dosed mouse plasma by LC-MS/MS analysis; assay type: ADME, organism-based; settings: read-out: Vdss; how it was run: as §1
[12] = Apparent terminal half life in iv/po dosed mouse plasma by LC-MS/MS analysis; assay type: ADME, organism-based; settings: read-out: betat1/2(app) (converted); how it was run: as §1
[13] = Tmax in iv/po dosed mouse plasma by LC-MS/MS analysis; assay type: ADME, organism-based; how it was run: as §1
[14] = Apparent oral bioavailability in mouse plasma by LC-MS/MS analysis; assay type: ADME, organism-based; how it was run: as §1
[15] = tested on: Escherichia coli; experiment: Antibacterial activity against Escherichia coli after 24 hrs by microdilution method; assay type: functional
[16] = tested on: Pseudomonas aeruginosa; experiment: Antibacterial activity against Pseudomonas aeruginosa after 24 hrs by microdilution method; assay type: functional

Compound | MIC [1] | MIC [2] | MIC [3] | MIC [4] | IC50 [5] | inhibition [6] | inhibition [7] | inhibition [8] | inhibition [9] | clearance [10] | Vd [11] | half-life [12] | Tmax [13] | bioavailability [14] | MIC [15] | MIC [16]
CC(C)(C)[C@H](NC(=O)[C@H](CC1CCCC1)CN(O)C=O)C(=O)N1CCC(NCc2ccc(C#N)cc2)CC1 | 3.1 mg/L (≈ 5.9 µM) | 0.8 mg/L (≈ 1.52 µM) | 0.8 mg/L (≈ 1.52 µM) | 0.4 mg/L (≈ 0.761 µM) | 0.03 µM | 77% | 54% | 19% | -6% | 3.09 L/h/kg | 3.49 L/kg | 21.6 min | 30 min | 103% | – | –
CC(C)(C)[C@H](NC(=O)[C@H](CC1CCCC1)CN(O)C=O)C(=O)N1CCC(NCc2ccc(O)cc2)CC1 | > 50 mg/L | 50 mg/L (≈ 96.8 µM) | > 50 mg/L | 3.1 mg/L (≈ 6 µM) | – | – | – | – | – | – | – | – | – | – | – | –
CC(C)(C)[C@H](NC(=O)[C@H](CC1CCCC1)CN(O)C=O)C(=O)N1CCC(NCc2ccccn2)CC1 | 25 mg/L (≈ 49.8 µM) | 12.5 mg/L (≈ 24.9 µM) | 12.5 mg/L (≈ 24.9 µM) | 1.6 mg/L (≈ 3.19 µM) | – | – | – | – | – | – | – | – | – | – | > 50 mg/L | > 50 mg/L
CC(C)(C)[C@H](NC(=O)[C@H](CC1CCCC1)CN(O)C=O)C(=O)N1CCC(Nc2ccccc2)CC1 | 6.3 mg/L (≈ 12.9 µM) | 0.8 mg/L (≈ 1.64 µM) | 3.1 mg/L (≈ 6.37 µM) | 0.8 mg/L (≈ 1.64 µM) | – | – | – | – | – | – | – | – | – | – | > 50 mg/L | > 50 mg/L
CC(C)(C)[C@H](NC(=O)[C@H](CC1CCCC1)CN(O)C=O)C(=O)N1CCC(NCc2ccc[nH]2)CC1 | > 50 mg/L | > 50 mg/L | > 50 mg/L | 6.3 mg/L (≈ 12.9 µM) | – | – | – | – | – | – | – | – | – | – | > 50 mg/L | > 50 mg/L
CC(C)(C)[C@H](NC(=O)[C@H](CC1CCCC1)CN(O)C=O)C(=O)N1CCC(N)CC1 | > 50 mg/L | > 50 mg/L | 50 mg/L (≈ 122 µM) | 1.6 mg/L (≈ 3.9 µM) | – | – | – | – | – | – | – | – | – | – | > 50 mg/L | > 50 mg/L
CC(C)(C)[C@H](NC(=O)[C@H](CC1CCCC1)CN(O)C=O)C(=O)N1CCC(NCc2nc3ccccc3[nH]2)CC1 | 6.3 mg/L (≈ 11.7 µM) | 12.5 mg/L (≈ 23.1 µM) | 6.3 mg/L (≈ 11.7 µM) | 1.6 mg/L (≈ 2.96 µM) | – | – | – | – | – | – | – | – | – | – | > 50 mg/L | > 50 mg/L
CC(C)(C)[C@H](NC(=O)[C@H](CC1CCCC1)CN(O)C=O)C(=O)N1CCC(NCc2ccco2)CC1 | 50 mg/L (≈ 102 µM) | 50 mg/L (≈ 102 µM) | 25 mg/L (≈ 51 µM) | 1.6 mg/L (≈ 3.26 µM) | – | – | – | – | – | – | – | – | – | – | > 50 mg/L | > 50 mg/L
CC(C)(C)[C@H](NC(=O)[C@H](CC1CCCC1)CN(O)C=O)C(=O)N1CCC(NCc2ccc(F)cc2)CC1 | 6.3 mg/L (≈ 12.1 µM) | 0.4 mg/L (≈ 0.771 µM) | 3.1 mg/L (≈ 5.98 µM) | 0.4 mg/L (≈ 0.771 µM) | – | – | – | – | – | – | – | – | – | – | – | –
Cc1ccc(CNC2CCN(C(=O)[C@@H](NC(=O)[C@H](CC3CCCC3)CN(O)C=O)C(C)(C)C)CC2)cc1 | 6.3 mg/L (≈ 12.2 µM) | 0.4 mg/L (≈ 0.777 µM) | 3.1 mg/L (≈ 6.02 µM) | 0.4 mg/L (≈ 0.777 µM) | – | – | – | – | – | – | – | – | – | – | – | –
CN[C@@H](CC(C)C)C(=O)N[C@H]1C(=O)N[C@@H](CC(N)=O)C(=O)N[C@H]2C(=O)N[C@H]3C(=O)N[C@H](C(=O)N[C@@H](C(=O)O)c4cc(O)cc(O)c4-c4cc3ccc4O)[C@H](O)c3ccc(c(Cl)c3)Oc3cc2cc(c3O[C@H]2O[C@@H](CO)[C@H](O)[C@@H](O)[C@@H]2O[C@@H]2C[C@@](C)(N)[C@@H](O)[C@@H](C)O2)Oc2ccc(cc2Cl)[C@H]1O | 3.1 mg/L (≈ 2.14 µM) | > 50 mg/L | > 50 mg/L | 0.8 mg/L (≈ 0.552 µM) | – | – | – | – | – | – | – | – | – | – | > 50 mg/L | > 50 mg/L
CC(C)(C)[C@H](NC(=O)[C@H](CC1CCCC1)CN(O)C=O)C(=O)N1CCN(Cc2ccc3c(c2)OCO3)CC1 | – | – | – | – | 0.03 µM | 72% | 34% | 1% | – | – | – | – | – | – | – | –

Reference: ChEMBL document CHEMBL3808332, “Identification of novel aminopiperidine derivatives for antibacterial activity against Gram-positive bacteria” (Bioorg Med Chem Lett, 2016)
